Test results taken from ChEMBL document CHEMBL1275442, “Pharmacokinetics and tissue distribution of anidulafungin in rats” (Antimicrob Agents Chemother, 2008).

Tests used:
Format in all cases: ADME, organism-based
Spleen [1] = assay: Half life in F344 rat spleen assessed as total compound-derived radioactivity at 5 mg/kg, iv administered as single bolus dose […]; design: dose 5 mg/kg, route intravenous; settings: in vivo
Method in brief: (§1)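 Male F344 rats, 10 to 11 weeks old and 223.6 to 243.8 g, got one iv dose of [14C]anidulafungin at 5 mg/kg over about 5 min. Blood, CSF, kidney, liver, lung, quadriceps, spleen and skin were sampled predose and at 0.083 to 72 h, 3 rats per time. Total radioactivity (parent plus metabolites) was measured by liquid scintillation counting. Parameters were noncompartmental, from a composite mean profile.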

[2] = Cmax in F344 rat kidney at 5 mg/kg, iv administered as single bolus dose after 30 min by HPLC method; design: dose 5 mg/kg, route intravenous
Method in brief: (§2)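 Male F344 rats, 10–11 weeks, 223.6–243.8 g, given one IV dose of [¹⁴C]anidulafungin, 5 mg/kg, over about 5 min. Tissues and blood sampled at 0.083–72 h (n = 3 rats per time). Parent drug measured by HPLC; LLOQ/ULOQ were 20/5,120 ng/ml for plasma and 220/56,320 ng/g for tissue. Noncompartmental parameters taken from the composite mean profile.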

Lung [3] = assay: AUC (0 to 24 hrs) in F344 rat lung at 5 mg/kg, iv administered as single bolus dose; design: time < 24 hr, dose 5 mg/kg, route intravenous; settings: in vivo; method in brief: as §2
Spleen [4] = assay: AUC (0 to 24 hrs) in F344 rat spleen at 5 mg/kg, iv administered as single bolus dose; design: time < 24 hr, dose 5 mg/kg, route intravenous; settings: in vivo; method in brief: as §2
Lung [5] = assay: AUC (0 to 24 hrs) in F344 rat lung assessed as total compound-derived radioactivity per gram of tissue at 5 mg/kg, iv administered as single bolus dose […]; design: time < 24 hr, dose 5 mg/kg, route intravenous; settings: in vivo
Method in brief: (§3)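 Same F344 study: single 5 mg/kg IV [¹⁴C]anidulafungin given over about 5 min. Total drug-derived radioactivity (parent plus metabolites) counted by liquid scintillation, in […]. Noncompartmental analysis of the composite mean profile.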

Lung [6] = assay: Drug level in Long Evans rat lung assessed as radioactivity per gram of tissue at 5 mg/kg, iv administered as single bolus dose measured 12 hrs postdose by autoradiography; design: dose 5 mg/kg, route intravenous; settings: in vivo
Method in brief: (§4)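 Male pigmented Long Evans (HsdBlu:LE) rats, 7.5 weeks old, 202 to 217 g, single iv [¹⁴C]anidulafungin; one rat per sampling time. Euthanized by isoflurane and cardiac-puncture exsanguination. Sagittal whole-body sections quantified by phosphorimaging autoradiography, single samples corrected for section thickness across multiple sections per tissue. Concentrations (μg eq/g drug-derived radioactivity) interpolated from least-squares standard curves per scan.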

Plasma [7] = assay: AUC (0 to 24 hrs) in F344 rat plasma assessed as total compound-derived radioactivity per gram of tissue at 5 mg/kg, iv administered as single bolus dose […]; design: time < 24 hr, dose 5 mg/kg, route intravenous; settings: in vivo; method in brief: as §3
Zone of skin [8] = assay: AUC (0 to 24 hrs) in F344 rat skin at 5 mg/kg, iv administered as single bolus dose; design: time < 24 hr, dose 5 mg/kg, route intravenous; settings: in vivo; method in brief: as §2
Spleen [9] = assay: Drug level in Long Evans rat spleen assessed as radioactivity per gram of tissue at 5 mg/kg, iv administered as single bolus dose measured 24 hrs postdose by autoradiography; design: dose 5 mg/kg, route intravenous; settings: in vivo
Method in brief: (§5)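 Male pigmented Long Evans (HsdBlu:LE) rats, 7.5 weeks old and 202 to 217 g, got a single iv dose of [14C]anidulafungin at 5 mg/kg. One rat per time point (0.5, 6, 12, 24, 72, 168 h) was euthanised by isoflurane and cardiac-puncture exsanguination. Sagittal whole-body sections were quantified by phosphorimaging. Samples were thickness-corrected, and concentrations (μg eq/g) were interpolated from least-squares standard curves.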

Cerebrospinal fluid [10] = assay: Cmax in F344 rat cerebrospinal fluid assessed as total compound-derived radioactivity per gram of tissue at 5 mg/kg, iv administered as single bolus dose […]; design: dose 5 mg/kg, route intravenous; settings: in vivo; method in brief: as §3
Cerebrospinal fluid [11] = assay: AUC (0 to 24 hrs) in F344 rat cerebrospinal fluid assessed as total compound-derived radioactivity per gram of tissue at 5 mg/kg, iv administered as single bolus dose […]; design: time < 24 hr, dose 5 mg/kg, route intravenous; settings: in vivo; method in brief: as §3
Spleen [12] = assay: Tmax in F344 rat spleen assessed as total compound-derived radioactivity at 5 mg/kg, iv administered as single bolus dose […]; design: dose 5 mg/kg, route intravenous; settings: in vivo; method in brief: as §1
[13] = Tmax in F344 rat lung at 5 mg/kg, iv administered as single bolus dose by HPLC method; design: dose 5 mg/kg, route intravenous
Method in brief: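 F344 males, 10 to 11 weeks old and 223.6 to 243.8 g, got a single 5 mg/kg iv dose of [14C]anidulafungin over about 5 min. Plasma and tissues were collected predose and at 0.083 to 72 h, n = 3 per time point. Parent drug was quantified by HPLC-UV, with LLOQ/ULOQ of 20/5,120 ng/ml in plasma and 220/56,320 ng/g in tissue. Noncompartmental parameters came from a composite mean concentration-time profile.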

Zone of skin [14] = assay: Drug level in Long Evans rat skin assessed as radioactivity per gram of tissue at 5 mg/kg, iv administered as single bolus dose measured 72 hrs postdose by autoradiography; design: dose 5 mg/kg, route intravenous; settings: in vivo; method in brief: as §5
Kidney = assay: Drug level in Long Evans rat kidney assessed as low disposition of radioactivity per gram of tissue at 5 mg/kg, iv administered as single bolus dose measured 0.5 hrs postdose by autoradiography; design: dose 5 mg/kg, route intravenous; settings: in vivo; method in brief: as §4
Liver [15] = assay: Drug level in Long Evans rat liver assessed as high disposition of radioactivity per gram of tissue at 5 mg/kg, iv administered as single bolus dose measured 24 hrs postdose by autoradiography; design: dose 5 mg/kg, route intravenous; settings: in vivo; method in brief: as §4
Muscle tissue [16] = assay: AUC (0 to infinity) in F344 rat muscle at 5 mg/kg, iv administered as single bolus dose; design: dose 5 mg/kg, route intravenous, time infinity; settings: in vivo; method in brief: as §2
Cerebrospinal fluid [17] = assay: Drug level in Long Evans rat cerebrospinal fluid assessed as radioactivity per gram of tissue at 5 mg/kg, iv administered as single bolus dose measured 0.5 hrs postdose by autoradiography; design: dose 5 mg/kg, route intravenous; settings: in vivo; method in brief: as §4
[18] = Drug level in Long Evans rat eye assessed as radioactivity per gram of tissue at 5 mg/kg, iv administered as single bolus dose measured 0.5 hrs postdose by autoradiography; design: dose 5 mg/kg, route intravenous; settings: in vivo; method in brief: as §4
Plasma [19] = assay: AUC (0 to infinity) in F344 rat plasma assessed as total compound-derived radioactivity per gram of tissue at 5 mg/kg, iv administered as single bolus dose […]; design: time infinity, dose 5 mg/kg, route intravenous; settings: in vivo; method in brief: as §3
[20] = Cmax in F344 rat plasma at 5 mg/kg, iv administered as single bolus dose after 5 min by HPLC method; design: dose 5 mg/kg, route intravenous; method in brief: as §2
Muscle tissue [21] = assay: Drug level in Long Evans rat muscle assessed as radioactivity per gram of tissue at 5 mg/kg, iv administered as single bolus dose measured 72 hrs postdose by autoradiography; design: dose 5 mg/kg, route intravenous; settings: in vivo; method in brief: as §5
Spleen [22] = assay: AUC (0 to infinity) in F344 rat spleen at 5 mg/kg, iv administered as single bolus dose; design: time infinity, dose 5 mg/kg, route intravenous; settings: in vivo; method in brief: as §2
Muscle tissue [23] = assay: Tmax in F344 rat muscle assessed as total compound-derived radioactivity at 5 mg/kg, iv administered as single bolus dose […]; design: dose 5 mg/kg, route intravenous; settings: in vivo; method in brief: as §1
Lung [24] = assay: Half life in F344 rat lung assessed as total compound-derived radioactivity at 5 mg/kg, iv administered as single bolus dose […]; design: dose 5 mg/kg, route intravenous; settings: in vivo; method in brief: as §1
Muscle tissue [25] = assay: Cmax in F344 rat muscle assessed as total compound-derived radioactivity per gram of tissue at 5 mg/kg, iv administered as single bolus dose […]; design: dose 5 mg/kg, route intravenous; settings: in vivo; method in brief: as §3
Liver [26] = assay: Drug level in Long Evans rat liver assessed as high disposition of radioactivity per gram of tissue at 5 mg/kg, iv administered as single bolus dose measured 12 hrs postdose by autoradiography; design: dose 5 mg/kg, route intravenous; settings: in vivo; method in brief: as §4

For `CCCCCOc1ccc(-c2ccc(-c3ccc([14C](=O)N[C@H]4C[C@@H](O)[C@@H](O)NC(=O)[C@@H]5[C@@H](O)[C@@H](C)CN5C(=O)[C@H]([C@@H](C)O)NC(=O)[C@H]([C@H](O)[C@@H](O)c5ccc(O)cc5)NC(=O)[C@@H]5C[C@@H](O)CN5C(=O)[C@H]([C@@H](C)O)NC4=O)cc3)cc2)cc1` [14C-ANIDULAFUNGIN], the t1/2 (Spleen [1]) was 40.3 h, the Cmax [2] was 16100 ng/g and the AUC (Lung [3]) was 557.77 µg·h/g. For the same molecule, the AUC (Spleen [4]) was 490.36 µg·h/g, the AUC (Lung [5]) was 934.92 ugequiv.hr/g and the Drug uptake (Lung [6]) was 5.64 ugequiv. It also gave an AUC (Plasma [7]) of 131.77 ugequiv.hr/g, an AUC (Zone of skin [8]) of 102.72 µg·h/g and a Drug uptake (Spleen [9]) of 10.25 ugequiv. It also gave a Cmax (Cerebrospinal fluid [10]) of 0.07 ugequiv/g, an AUC (Cerebrospinal fluid [11]) of 0.61 ugequiv.hr/g and a Tmax (Spleen [12]) of 30 min. It also gave a Tmax [13] of 4.98 min, a Drug uptake (Zone of skin [14]) of 4.04 ugequiv and a Drug uptake (Kidney) of 9.18 ugequiv. For the same molecule, the Drug uptake (Liver [15]) was 29.63 ugequiv, the AUC (Muscle tissue [16]) was 57.35 µg·h/g and the Drug uptake (Cerebrospinal fluid [17]) was 5.51 ugequiv. For the same molecule, the Drug uptake [18] was 1.17 ugequiv, the AUC (Plasma [19]) was 177.87 ugequiv.hr/g and the Cmax [20] was 5250 ng/mL. It also gave a Drug uptake (Muscle tissue [21]) of 0.43 ugequiv, an AUC (Spleen [22]) of 567.95 µg·h/g and a Tmax (Muscle tissue [23]) of 30 min. It also gave a t1/2 (Lung [24]) of 42.2 h, a Cmax (Muscle tissue [25]) of 4.16 ugequiv/g and a Drug uptake (Liver [26]) of 25.01 ugequiv.
